According to ChEMBL document CHEMBL4387788, “Brominated Azaphilones from the Sponge-Associated Fungus Penicillium canescens Strain 4.14.6a” (J Nat Prod, 2019):

How the values were obtained:
L5178Y = test: Cytotoxicity against mouse L5178Y cells assessed as reduction in cell viability incubated for 72 hrs by MTT assay; format: functional, cell-based
Summary of the method: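 MTT assay on L5178Y mouse lymphoma cells. Kahalalide F was the positive control; 0.1% ethylene glycol monomethyl ether in DMSO was the negative control.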

A2780 = test: Cytotoxicity against human A2780 cells assessed as reduction in cell viability incubated for 72 hrs by MTT assay; format: functional, cell-based; conditions: A2780, 72 h
Summary of the method: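 A2780 human ovarian cancer cells were seeded at 9500 cells/well and, after 24 h, exposed to 3.6-fold serial dilutions of compound for 72 h. MTT (5 mg/mL in PBS) was added, and the formazan was dissolved in DMSO. Absorbance was read at 544 and 690 nm. Cisplatin was the positive control and 0.9% sodium chloride the negative control.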

Row | SMILES | IC50 (L5178Y) | IC50 (A2780)
1 | COc1cc(C[C@]23COC(/C=C/C=C/C=C/C(=O)O)=CC2=C(Br)C(=O)[C@](C)(OC(=O)C[C@H](O)C[C@@H](C)O)C3=O)c(C(C)=O)c(O)c1O | 13.9 µM | 37 µM
2 | COC1=CC(=O)C[C@@H](C)[C@]12Oc1cc(OC)cc(OC)c1C2=O | > 10 µM | > 10 µM
3 | COC(=O)Cc1cc(O)cc(O)c1C(C)=O | > 10 µM | > 10 µM
4 | C=C(C)C1(O)OC(=O)C=C1OC (stereo not drawn) [PENICILLIC ACID] | 8.9 µM | > 10 µM
5 | CC1(C)C=Cc2cc3c(cc2O1)c(C[C@@H]1NC(=O)C2=CCCN2C1=O)c1n3C=CC1(C)C | > 10 µM | > 10 µM
6 | Cc1cc(O)cc2oc3cc(O)cc(O)c3c(=O)c12 [NORLICHEXANTHONE] | > 10 µM | > 10 µM
7 | COc1cc(C[C@]23COC(/C=C/C=C/C=C/C(=O)O)=CC2=C(Br)C(=O)[C@@](C)(OC(=O)C[C@H](O)C[C@@H](C)O)C3=O)c(C(C)=O)c(O)c1O | 8.9 µM | 2.7 µM
8 | COC(=O)Cc1cc(OC)cc(O)c1C(C)=O | > 10 µM | > 10 µM
9 | COc1cc(O)c2c(=O)c3c(C)cc(O)cc3oc2c1 | > 10 µM | > 10 µM
10 | COc1cc(O)cc(C)c1C(=O)c1c(O)c(Cl)c(OC)c(Cl)c1O | > 10 µM | > 10 µM
11 | COc1cc(O)c(C(=O)c2c(C)cc(O)cc2OC)c(O)c1 | > 10 µM | > 10 µM
12 | COC(=O)c1c(O)cc(OC)c(Cl)c1Oc1c(C)cc(O)cc1OC | > 10 µM | > 10 µM
13 | C/C=C1\NC(=O)[C@H](Cc2ccccc2)NC(=O)[C@@H](C(C)C)NC(=O)[C@@H]([C@@H](C)CC)NC(=O)[C@H](NC(=O)[C@H](NC(=O)[C@H](CCCN)NC(=O)[C@H]2CCCN2C(=O)[C@H](NC(=O)[C@@H](NC(=O)[C@@H](NC(=O)[C@H](NC(=O)CCCC(C)C)C(C)C)[C@@H](C)O)C(C)C)C(C)C)[C@@H](C)CC)[C@@H](C)OC(=O)[C@H](C(C)C)NC1=O | 4.3 µM | 
14 | COC1=CC(=O)C[C@@H](C)[C@]12Oc1c(Cl)c(OC)cc(OC)c1C2=O [GRISEOFULVIN] | > 10 µM | > 10 µM
15 | COc1cc(O)c(C(=O)c2c(C)cc(O)cc2OC)c(O)c1Cl | > 10 µM | > 10 µM
16 | COC(=O)c1c(O)cc(OC)c(Cl)c1Oc1c(C)cc(OC)cc1OC | > 10 µM | > 10 µM
17 | COC(=O)[C@@]12C(O)=C(C)C(=O)[C@]1(C)C(C)=C[C@H]1[C@]34CC[C@H](OC(C)=O)C(C)(C)[C@H]3[C@H](C[C@@]12C)OC4=O | > 10 µM | > 10 µM
